Compound activity deposited in PubChem by The Scripps Research Institute Molecular Screening Center.
rCAG binder: binders of r(CAG) RNA repeats, primary screen, biochemical, fluorescence; r(CAG) RNA repeat, TO-PRO-1 dye displacement fluorescence; inhibition, % at 3 µM; 1.3% of 370,000 active; AID 651821, 2012;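 active = inhibition above the plate cutoff, the mean of all test compounds on that plate plus 3 SD, cut at about 35% in these data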;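 also: 0% = DMSO alone and 100% = 100 µM mitoxantrone as full dye displacement; higher means more dye released from RNA so lower well fluorescence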
TAAR1 ag: human TAAR1 agonists, primary screen, Fluo-8 calcium fluorescence, CHO RD-HGA16 cells; Trace amine-associated receptor 1 (Homo sapiens), Q96RJ0; vehicle wells 0%, saturating PEA agonist 100%; activation, % at 3 µM; 0.99% of 360,000 active; AID 624467, 2012;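 active = activation above the mean activation of all test compounds in the run plus 3 SD, cut at about 38% in these data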
Target sequence (Q96RJ0 whole entry, looked up): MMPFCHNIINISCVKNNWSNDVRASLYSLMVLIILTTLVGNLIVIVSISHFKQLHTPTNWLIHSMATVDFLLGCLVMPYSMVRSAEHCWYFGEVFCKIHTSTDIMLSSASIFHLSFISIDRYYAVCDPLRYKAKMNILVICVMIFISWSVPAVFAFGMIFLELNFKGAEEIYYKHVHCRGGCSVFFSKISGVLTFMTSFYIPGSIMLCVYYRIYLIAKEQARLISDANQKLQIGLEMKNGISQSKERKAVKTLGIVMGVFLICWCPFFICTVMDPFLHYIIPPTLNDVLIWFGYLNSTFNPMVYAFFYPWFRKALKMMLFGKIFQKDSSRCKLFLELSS
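Assay system: CHO-derived RD-HGA16 cells with stable Gα16 and human TAAR1; timing: 17-24 h seeding, 75 min 37 °C dye, 30 min RT; read-out: % activation from peak over basal fluorescence ratio, DMSO-to-PEA scaled; measured by: kinetic Fluo-8 calcium fluorescence; benchmarks: low control DMSO, high control PEA (EC100); doses: 3 µM single concentration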
HCV NS3 hel inh: inhibitors of HCV NS3 helicase, primary screen, biochemical, Cy5 molecular beacon fluorescence. inhibition, % at 10.9 µM. AID 1800, 2009. Hepatitis C virus NS3 helicase. NS3 helicase DNA unwinding. 0.56% of 290,000 active;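 active = inhibition above the mean of all tested compounds plus 3 SD, set per campaign, cut at about 35% in these data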;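 also: 0% = DMSO wells and 100% = thioflavine S control wells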
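test system = hepatitis C virus NS3 helicase domain fragment enzyme | reagent = annealed dual-labelled DNA beacon duplex, ATP-started | times = 1 h at 25 °C | detection = Cy5 fluorescence, 0 and 60 min reads | read-out basis = percent inhibition from t60/t0 fluorescence ratio | control set = DMSO and thioflavine S | replication = one well per compound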
TAAR1 antagonist: human TAAR1 antagonists, primary screen, Fluo-8 calcium fluorescence, CHO RD-HGA16 cells. Trace amine-associated receptor 1 (Homo sapiens), Q96RJ0. inhibition, % at 3 µM. antagonist. AID 624466, 2012. 1.5% of 360,000 active;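 active = inhibition above a per-plate cutoff, the mean inhibition of test compounds on that plate plus 3 SD, cut at about 49% in these data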;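 also: 0% = DMSO plus EC80 beta-PEA response and 100% = DMSO alone without agonist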
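Assay system: CHO-derived RD-HGA16 cells stably expressing human TAAR1 plus Gα16. Timing: 140 s kinetic read after compound, 140 s after agonist. Technique: kinetic Fluo-8 calcium fluorescence measurement. Measure: % inhibition of agonist calcium response.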
core dimer inh: inhibitors of HCV core protein dimerization, primary screen, biochemical, TR-FRET, high-throughput; inhibition, % at 5 µM; 0.33% of 300,000 active; AID 1899, 2009; TR-FRET GST/Flag-core106 dimerization, 1536-well;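 active = inhibition above the mean of all tested compounds plus 3 SD, set per screening campaign, cut at about 45% in these data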
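Assay system: GST-tagged and Flag-tagged HCV core protein residues 1-106 / Times: compound-protein-antibody incubation 4 h at 22.5 °C / Signal: time-resolved FRET, ex 340 nm, em 617 and 671 nm / Evaluation: % inhibition based on acceptor/donor emission ratio / Benchmarks: wells lacking GST-core106 and wells with excess unlabelled core106 / Repeats: singlicate, one well per compound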
TAAR1 ag conf: human TAAR1 agonists, retest of hits, confirmation, Fluo-8 calcium fluorescence, CHO RD-HGA16 cells | shares compounds with TAAR1 ag | scaled: DMSO 0%, maximal phenethylamine 100% | activation, % at 3 µM | 82% of 2,400 active | AID 651783, 2012;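 active = activation above a cutoff set at the run's mean compound activation plus 3 SD, cut at about 39% in these data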
Ga16 ag counter: nonselective calcium mobilization agonists, CHO-Ga16 cells, counter-screen for hTAAR1 agonist project, cell-based, fluorescence, CHO-Ga16 parental line | activation, % at 3 µM | shares compounds with TAAR1 ag | 50% of 2,400 active | AID 651787, 2012 | Fluo-8 calcium fluorescence; normalized to maximal ATP response, DMSO zero;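 active = activation above the run cutoff, the mean activation over all tested wells plus 3 SD, cut at about 12% in these data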;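 also: 0% = DMSO wells and 100% = maximal ATP response on the peak over basal ratio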
TAAR1 desensitize: TAAR1 desensitization by agonist hits, confirmation, counter-screen for TAAR1 agonist project, cell-based, fluorescence, tachyphylaxis; shares compounds with TAAR1 ag; CHO RD-HGA16 hTAAR1, Fluo-8 calcium, beta-PEA response inhibition; inhibition, % at 3 µM; 46% of 2,400 active; AID 651951, 2012;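 active = inhibition above the run cutoff, the mean inhibition of all test compounds plus 3 SD, cut at about 49% in these data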;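 also: beta-PEA stimulus applied at its EC80; loss of beta-PEA calcium signal after compound pretreatment read as receptor desensitization; 0% = DMSO with beta-PEA at EC80 and 100% = DMSO alone without agonist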
Ga16 nonsel ant: inhibition of ATP-evoked calcium response in CHO-Ga16 cells, counter-screen for TAAR1 agonist project, cell-based, fluorescence; shares compounds with TAAR1 ag; CHO-Ga16 ATP-induced calcium, Fluo-8 fluorescence; inhibition, % at 3 µM; 39% of 2,400 active;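 active = inhibition above the plate's mean compound inhibition plus 3 SD, computed per plate, cut at about 22% in these data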;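 also: 0% = EC80 ATP with DMSO and 100% = DMSO wells without ATP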
An asterisk follows results filed as active; / = no result given. This is a sample that favours compounds with a hit; in the whole collection about 3.7% have one here.

SMILES	rCAG binder	TAAR1 ag	HCV NS3 hel inh	TAAR1 antagonist	core dimer inh	TAAR1 ag conf	Ga16 ag counter	TAAR1 desensitize	Ga16 nonsel ant
COc1ccc(CCn2c(C3CCCCC3)nc3c(c(=O)c4ccccc4n3C)c2=O)cc1	7	111*	-11	96*	24	65*	61*	78*	64*
Cc1nc(N)c2c(Cc3cccc4ccccc34)nn(C(C)(C)C)c2n1	4	47*	/	-22	-18	41*	7	-13	-14
COc1cccc(C(=O)N[C@H](C(=O)N2CCC[C@H]2C(=O)NCCc2ccccc2Cl)c2ccccc2)c1	0	56*	/	52*	/	91*	3	84*	17
COc1ccc2cc(CN(CCc3ccccc3)Cc3nnnn3Cc3ccco3)c(=O)[nH]c2c1	9	80*	12	49*	10	46*	8	49*	27*
CCOC(=O)[C@@]12CN(C(=O)OC(C)(C)C)CC=C1N(Cc1ccc(OC)cc1)C(=O)[C@H]2CC(=O)NCc1ccccc1	5	/	/	/	/	/	/	/	/
Cc1ccc(-n2c(SC/C=C/c3ccccc3)nnc2-c2cccs2)cc1	5	/	/	/	/	/	/	/	/
O=C(NCCc1ccccc1)OCc1cn(-c2ccc(Cl)cc2)nn1	0	/	/	/	/	/	/	/	/
FC(F)C(F)(F)c1cc(-c2ccc(Cl)cc2)n[nH]1	-2	63*	18	49	-4	57*	22*	48	26*
COc1cccc(Nc2nc(C(N)COCc3ccccc3)cs2)n1 (stereo not drawn)	8	59*	/	33	/	80*	11	56*	15
CC(CCN1CCC(C(O)(c2ccccc2)c2ccccc2)CC1)Oc1cccc(F)c1 (stereo not drawn)	1	/	/	/	/	/	/	/	/
CN(C)c1ccc(S(=O)(=O)NCC(=O)NCc2ccccc2)cc1[N+](=O)[O-]	4	79*	2	48	0	12	4	0	-6
O=[N+]([O-])c1cccc(/C=N/Nc2nc(NCc3ccccc3)nc(N3CCOCC3)n2)c1O	23	67*	-9	27	2	115*	112*	93*	85*
CC1CCCN(C(=S)SCC(=O)c2cc(Br)cc(Br)c2O)C1 (stereo not drawn)	26	74*	5	-19	3	82*	8	70*	19
COc1ccc(C(=O)NC(=S)NNC(=O)c2ccc3ccccc3n2)cc1	14	51*	10	-16	2	89*	69*	45	37*
COc1ccc(OCC(=O)NNC(=S)NC(=O)C2CCCCC2)cc1	1	65*	8	28	-2	78*	51*	38	36*
CC(C)CC[n+]1ccn(-c2nc3ccccc3nc2[N-]S(=O)(=O)c2ccccc2)c1	-2	0	-2	4	2	/	/	/	/
N#C/C(=C/c1ccc(Br)o1)C(N)=O	0	11	3	-1	2	/	/	/	/
COc1ccc(OC)c(NC(=O)c2cc(-c3ccc(F)cc3OC(C)C)n[nH]2)c1	7	3	/	41	/	/	/	/	/
CCOC(=O)c1cn(C2CC2)c2c(F)c(F)c(F)cc2c1=O	1	49*	-4	-20	0	0	-1	3	2
COC(=O)c1cc(=O)nc(NN=Cc2ccccc2)s1	6	0	/	12	/	/	/	/	/
Cc1ccc(C2C(C#N)=C(N)Oc3n[nH]c(-c4cccnc4)c32)o1 (stereo not drawn)	1	7	1	4	-2	/	/	/	/
c1ccc(CCN=C2CCCc3c2[nH]c2ccccc32)cc1	1	95*	8	96*	4	99*	0	101*	9
CCSC1=N/C(=C\c2ccc(-c3ccccc3[N+](=O)[O-])o2)C(=O)S1	20	15	15	4	0	/	/	/	/
Cc1ccc(SCC(=O)Nc2ccc(N3CCN(C)CC3)c(F)c2)c(C)c1	-5	60*	-72	52*	-3	80*	2	75*	7
CCCCOCCCNC(=O)C[C@H]1C[C@@]2(C(=O)OC)C(=C[C@H](C(C)(C)C)O[C@@H]2C)N(Cc2ccc3c(c2)OCO3)C1=O	4	-2	/	-50	/	/	/	/	/
SMILES	rCAG binder	TAAR1 ag	HCV NS3 hel inh	TAAR1 antagonist	core dimer inh	TAAR1 ag conf	Ga16 ag counter	TAAR1 desensitize	Ga16 nonsel ant
Cc1ccccc1NS(=O)(=O)c1ccc(C(=O)N2CCCCCC2)cc1	-2	21	/	-4	0	/	/	/	/
O=C(COc1cccc2cccnc12)N1CCc2ccccc2C1	-7	52*	2	5	8	21	3	11	16
Cc1cc(/C=N/NC(=O)CC2(C)OCCO2)c(C)n1-c1cc(Cl)cc(Cl)c1	-4	72*	3	4	4	84*	50*	5	1
CCOC(=O)C1=C(C)NC(C)=C(C(=O)OCCNC(=O)c2cccnc2)C1c1cccc([N+](=O)[O-])c1 (stereo not drawn)	/	/	11	/	3	/	/	/	/
COc1ccc(C(=O)C=Cc2ccc3c(c2)OCO3)cc1OC	6	3	/	-4	/	/	/	/	/
O=C(Nc1ccncc1)c1ccc(Cl)c(Cl)c1	0	56*	-16	1	0	42*	19*	8	6
Cc1c(Cl)cccc1Nc1nc(NCCO)c2ccccc2n1	0	49*	-40	37	-6	83*	5	84*	6
O=C(O)C1Nc2c(Cl)cc(Cl)cc2C2C=CCC12 (stereo not drawn)	/	/	9	/	33	/	/	/	/
O=c1cc(Nc2ccc3c(c2)OCO3)[nH]c(=O)n1-c1ccc(Br)cc1	31	48*	13	-7	35	76*	6	25	7
COc1ccc(CC(=O)NC(=S)NNC(=O)COc2c(C)cccc2C)cc1	3	94*	-6	53*	0	93*	61*	64*	47*
CC(C)(C)c1ccc(C2(C)NC(=O)N(CC(=O)NCc3cccs3)C2=O)cc1 (stereo not drawn)	-1	5	-21	-22	-6	/	/	/	/
O=C(c1ccccc1)c1ccc(OCC(O)CNCc2cccc(Cl)c2)cc1 (stereo not drawn)	-6	58*	-37	7	/	95*	43*	60*	40*
